# ChEMBL document CHEMBL6134794, “Anti-Schistosomal activity and ADMET properties of 1,2,5-oxadiazinane-containing compound synthesized by visible-light photoredox catalysis” (RSC Med Chem, 2024)
# Calls of active or inactive are those of the source. The rule behind the calls is not given here.
# What was measured:
# [1] = test system: Schistosoma mansoni; assay: Anti-schistosomal activity against adult male Schistosoma mansoni assessed as motility by measuring measuring pairing and varied movement intensity using viability scale at 10 uM incubated for 24 hrs by inverted microscopic analysis; type: functional
# [2] = test system: HeLa; assay: Cytotoxicity against human HeLa cells assessed as cell viability at 10 uM incubated for 48 hrs by absorbance based WST-8 assay (reference value: 100 %); type: functional; settings: read-out: Activity
# Procedure, shortened: (§1)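 HeLa cells seeded at 1,000 cells/well and exposed to compound at 10, 20 or 30 μM for 2 days. WST-8 absorbance was read at 405 nm. Viability is expressed relative to DMSO-treated wells (100%).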
# [3] = Stability of the compound in PBS at pH 7.4 at 5 uM assessed as compound remaining incubated for 1 hr by LC-MS/MS analysis relative to control; type: physicochemical; settings: read-out: Stability
# Procedure, shortened: (§2)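 Compound at 5 μM in pH 1.2 dissolution test solution 1 or in PBS pH 7.4, held at 37 °C for 0, 1 and 5 h. Reactions were quenched with acetonitrile and centrifuged. Parent remaining was quantified by LC-MS/MS as a percentage of the 0 h sample.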
# [4] = Metabolic stability in mouse liver microsome assessed as compound remaining at 500 uM incubated for 10 mins in presence of NADPH and G6PDH by LC-MS/MS analysis; settings: liver microsomes
# [5] = Cardiotoxicity in human iPSC-CM cells assessed as decrease in beat interval by measuring calcium ion influx at 20 uM incubated for 60 mins by fluorescent indicator analysis; type: toxicity, cell-based; settings: 1 h
# Procedure, shortened: (§3)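 Human iPS cell-derived cardiomyocytes were seeded at 30,000 cells/well on gelatin and maintained 9 days. Cells were then stained with a Ca²⁺-sensitive cardiotoxicity dye kit. Ca²⁺ transients were recorded on an FDSS kinetic imager before and after compound addition.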
# [6] = Cardiotoxicity in human iPSC-CM cells assessed as effect on pulse waveform by measuring calcium ion influx at 20 uM incubated for 60 mins by fluorescent indicator analysis; type: toxicity, cell-based; settings: 1 h; procedure, shortened: as §3
# [7] = test system: Schistosoma mansoni; assay: Anti-schistosomal activity against adult female Schistosoma mansoni assessed as motility by measuring full detachment with weak movement using viability scale at 10 uM incubated for 1 hr by inverted microscopic analysis; type: functional
# Procedure, shortened: (§4)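 Adult worms freshly isolated from infected mice; cultured in RPMI 1640 with 5% FBS and penicillin/streptomycin, with or without compound (0.1, 1, 10 μM), at 37°C under 5% CO₂.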
# [8] = Cardiotoxicity in human iPSC-CM cells assessed as effect on pulse waveform by measuring calcium ion influx at 2 uM incubated for 60 mins by fluorescent indicator analysis; type: toxicity, cell-based; settings: 1 h; procedure, shortened: as §3
# [9] = test system: Schistosoma mansoni; assay: Anti-schistosomal activity against adult male Schistosoma mansoni assessed as motility by measuring pairing and varied movement intensity using viability scale at 10 uM incubated for 1 hr by inverted microscopic analysis; type: functional
# [10] = Lipophilicity, logD of the compound in phosphate-buffered saline (PBS) at pH 7.4 at 100 uM incubated for 20 mins by UPLC analysis; type: physicochemical; settings: buffer, pH 7.4, 20 min
# Procedure, shortened: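 Compound at 100 μM final in PBS with 1% DMSO. logD (pH 7.4) was derived from UPLC (BEH C18) retention times against standards of known logD. Mobile phase was ammonium acetate/acetonitrile, 2–98% B over 1 min at 0.8 mL/min.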
# [11] = Cardiotoxicity in human iPSC-CM cells assessed as effect on beat intervals by measuring calcium ion influx at 0.2 uM incubated for 60 mins by fluorescent indicator analysis; type: toxicity, cell-based; settings: 1 h; procedure, shortened: as §3
# [12] = test system: Schistosoma mansoni; assay: Anti-schistosomal activity against adult male Schistosoma mansoni assessed as worm death at 10 uM incubated for 1 to 120 hrs by inverted microscopic analysis; type: functional, organism-based; settings: time 1-120 hrs; procedure, shortened: as §4
# [13] = Apparent permeability in human Caco-2 cells at 25 uM incubated for 2 hrs by LC-MS/MS analysis; type: ADME, cell-based
# Procedure, shortened: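 Compound at 25 µM in HBSS added to the apical side of cultured Caco-2 monolayers in transwells, with HBSS plus 1% BSA on the basolateral side. After 2 h both compartments were collected, acetonitrile-treated and centrifuged. Supernatants were quantified by LC-MS/MS and Papp calculated. "High" class means Papp above that of propranolol.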
# [14] = Metabolic stability in mouse liver microsome assessed as compound remaining at 500 uM incubated for 60 mins in presence of NADPH and G6PDH by LC-MS/MS analysis; settings: liver microsomes
# [15] = Stability of the compound at pH 1.2 at 5 uM assessed as compound remaining incubated for 1 hrs by LC-MS/MS analysis relative to control; type: physicochemical; settings: buffer, read-out: Stability; procedure, shortened: as §2
# [16] = Metabolic stability in human liver microsome assessed as compound remaining at 500 uM incubated for 60 mins in presence of NADPH and G6PDH by LC-MS/MS analysis; settings: liver microsomes
# [17] = test system: Schistosoma mansoni; assay: Anti-schistosomal activity against adult female Schistosoma mansoni assessed as motility by measuring full detachment with weak movement using viability scale at 10 uM incubated for 24 hrs by inverted microscopic analysis; type: functional
# [18] = Cardiotoxicity in human iPSC-CM cells assessed as decrease in beat interval by measuring calcium ion influx at 2 uM incubated up to 30 mins by fluorescent indicator analysis; type: toxicity, cell-based; settings: 0.5 h; procedure, shortened: as §3
# [19] = Metabolic stability in human liver microsome assessed as compound remaining at 500 uM incubated for 10 mins in presence of NADPH and G6PDH by LC-MS/MS analysis; settings: liver microsomes
# [20] = test system: Schistosoma mansoni; assay: Anti-schistosomal activity against adult female Schistosoma mansoni assessed as motility by measuring full detachment with weak movement using viability scale at 10 uM incubated for 120 hrs by inverted microscopic analysis; type: functional
# [21] = test system: Schistosoma mansoni; assay: Anti-schistosomal activity against adult male Schistosoma mansoni assessed as motility by measuring pairing and varied movement intensity using viability scale at 10 uM incubated for 120 hrs by inverted microscopic analysis; type: functional
# [22] = Stability of the compound at pH 1.2 at 5 uM assessed as compound remaining incubated for 5 hrs by LC-MS/MS analysis relative to control; type: physicochemical; settings: buffer, read-out: Stability; procedure, shortened: as §2
# [23] = Cardiotoxicity in human iPSC-CM cells assessed as effect on beat interval by measuring calcium ion influx at 2 uM measured within 60 mins by fluorescent indicator analysis; type: toxicity, cell-based; settings: 1 h; procedure, shortened: as §3
# [24] = Cardiotoxicity in human iPSC-CM cells assessed as effect on pulse waveform by measuring calcium ion influx at 0.2 uM incubated for 60 mins by fluorescent indicator analysis; type: toxicity, cell-based; settings: 1 h; procedure, shortened: as §3
# [25] = Cardiotoxicity in human iPSC-CM cells assessed as effect on beat intervals by measuring calcium ion influx at 0.2 to 20 uM incubated for 60 mins by fluorescent indicator analysis; type: toxicity, cell-based; settings: 1 h, dose 0.2-20 µM; procedure, shortened: as §3
# [26] = test system: Schistosoma mansoni; assay: Anti-schistosomal activity against adult female Schistosoma mansoni assessed as motility by measuring pairing and varied movement intensity using viability scale at 10 uM incubated for 24 hrs by inverted microscopic analysis; type: functional
# [27] = test system: Schistosoma mansoni; assay: Anti-schistosomal activity against adult female Schistosoma mansoni assessed as motility by measuring pairing and varied movement intensity using viability scale at 10 uM incubated for 120 hrs by inverted microscopic analysis; type: functional
# [28] = test system: Schistosoma mansoni; assay: Anti-schistosomal activity against adult female Schistosoma mansoni assessed as worm death at 10 uM incubated for 1 to 120 hrs by inverted microscopic analysis; type: functional, organism-based; settings: time 1-120 hrs; procedure, shortened: as §4
# [29] = Stability of the compound in PBS at pH 7.4 at 5 uM assessed as compound remaining incubated for 5 hrs by LC-MS/MS analysis relative to control; type: physicochemical; settings: read-out: Stability; procedure, shortened: as §2
# [30] = Cardiotoxicity in human iPSC-CM cells assessed as effect on pulse waveform by measuring calcium ion influx at 0.2 to 20 uM incubated for 60 mins by fluorescent indicator analysis; type: toxicity, cell-based; settings: 1 h, dose 0.2-20 µM; procedure, shortened: as §3
# [31] = test system: HeLa; assay: Cytotoxicity against human HeLa cells assessed as cell viability at 30 uM incubated for 48 hrs by absorbance based WST-8 assay (reference value: 100 %); type: functional; settings: read-out: Activity; procedure, shortened: as §1
# [32] = test system: Schistosoma mansoni; assay: Anti-schistosomal activity against adult female Schistosoma mansoni assessed as motility by measuring pairing and varied movement intensity using viability scale at 10 uM incubated for 1 hr by inverted microscopic analysis; type: functional
structure (smiles),measurement,setting,value
O=C(C1CCCCC1)N1CON2CCc3ccccc3C2C1 (stereo not given),Activity,[1],3
same,viability at 10 µM,[2],93.1%
same,"remaining at 1 h, 5 µM",[3],95.2%
same,"remaining at 10 min, 500 µM",[4],2.7%
same,Activity,[5],Toxic
same,Activity,[6],Non-toxic
same,Activity,[7],2
same,Activity,[8],Non-toxic
same,Activity,[9],3
same,logD,[10],4.1
same,Activity,[11],Non-toxic
same,Activity,[12],inactive
same,"Papp at 2 h, 25 µM",[13],30.5 ×10⁻⁶ cm/s
same,"remaining at 1 h, 500 µM",[14],0.2%
same,"remaining at 1 h, 5 µM",[15],95.1%
same,"remaining at 1 h, 500 µM",[16],5.9%
same,Activity,[17],2
same,Activity,[18],Toxic
same,"remaining at 10 min, 500 µM",[19],47.3%
same,Activity,[20],2.3
same,Activity,[21],3
same,"remaining at 5 h, 5 µM",[22],94.9%
same,Activity,[23],Non-toxic
same,Activity,[24],Non-toxic
O=C(C1CCCCC1)N1CC(=O)N2CCc3ccccc3C2C1 (stereo not given) [PRAZIQUANTEL],Activity,[1],3.7
same,"remaining at 1 h, 5 µM",[3],103%
same,Activity,[25],Non-toxic
same,Activity,[26],3.3
same,Activity,[9],3.7
same,Activity,[27],3.3
same,Activity,[28],inactive
same,Activity,[12],inactive
same,"remaining at 5 h, 5 µM",[29],100%
same,Activity,[30],Non-toxic
same,"Papp at 2 h, 25 µM",[13],37.3 ×10⁻⁶ cm/s
same,"remaining at 1 h, 5 µM",[15],93.1%
same,viability at 30 µM,[31],97.1%
same,Activity,[32],3.7
same,Activity,[21],3.3
same,"remaining at 5 h, 5 µM",[22],95%
